According to ChEMBL document CHEMBL4014306, “Pyrazolopyrimidines as Potent Stimulators for Transient Receptor Potential Canonical 3/6/7 Channels” (J Med Chem, 2017):
The source made the active and inactive calls. The calls are words filed in the database; no cut-off is given here.

Tests used:
Format in all cases: cell-based
[1] = molecular target: T1, Short transient receptor potential channel 3 (Homo sapiens) (UniProt Q13507); experiment: Agonist activity at human TRPC3 expressed in HEK293 cells assessed as induction of membrane depolarization measured for 2.5 mins in presence of 0.5 mM Ca2+ by FLIPR membrane potential dye-based fluorescence assay
T1 sequence (whole entry): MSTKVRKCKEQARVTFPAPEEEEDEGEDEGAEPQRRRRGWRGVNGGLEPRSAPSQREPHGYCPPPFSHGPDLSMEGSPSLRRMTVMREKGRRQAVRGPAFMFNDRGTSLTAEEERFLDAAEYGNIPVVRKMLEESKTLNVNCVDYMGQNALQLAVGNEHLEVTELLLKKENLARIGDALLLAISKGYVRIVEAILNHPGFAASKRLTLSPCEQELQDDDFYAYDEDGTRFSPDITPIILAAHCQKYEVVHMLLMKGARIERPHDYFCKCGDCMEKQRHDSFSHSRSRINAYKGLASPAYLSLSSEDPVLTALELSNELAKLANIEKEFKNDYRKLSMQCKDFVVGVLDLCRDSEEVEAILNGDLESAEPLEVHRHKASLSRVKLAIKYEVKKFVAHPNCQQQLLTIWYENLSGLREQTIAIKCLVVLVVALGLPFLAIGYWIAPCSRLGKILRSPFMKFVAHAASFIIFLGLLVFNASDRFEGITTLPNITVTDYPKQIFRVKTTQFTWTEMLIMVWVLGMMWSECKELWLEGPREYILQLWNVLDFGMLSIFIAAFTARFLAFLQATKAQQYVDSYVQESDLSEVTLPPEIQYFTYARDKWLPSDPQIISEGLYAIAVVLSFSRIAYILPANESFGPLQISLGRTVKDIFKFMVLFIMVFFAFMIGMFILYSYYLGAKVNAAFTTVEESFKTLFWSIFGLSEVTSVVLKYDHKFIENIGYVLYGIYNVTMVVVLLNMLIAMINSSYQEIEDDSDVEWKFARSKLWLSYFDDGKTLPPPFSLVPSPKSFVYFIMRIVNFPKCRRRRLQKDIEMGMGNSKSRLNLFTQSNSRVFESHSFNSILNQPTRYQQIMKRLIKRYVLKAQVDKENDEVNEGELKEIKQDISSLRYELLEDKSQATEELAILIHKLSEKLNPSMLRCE
How it was run: (§1)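 HEK293 cells stably expressing human TRPC3, run on a FlexStation at 32 °C. Loaded with FMP dye, or Fluo-type Ca2+ dye with 2 mM probenecid. Extracellular NaCl/HEPES saline, pH 7.4, with 2 mM Ca2+ (standard) or 0.5 mM Ca2+. Read as F/F0. In 0.5 mM Ca2+, FMP EC50 from a Hill fit, n = 6.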

[2] = molecular target: T2, Short transient receptor potential channel 6 (Mus musculus, UniProt Q61143); experiment: (§2) Agonist activity at mouse TRPC6 expressed in HEK293 cells co-expressing Gq11-PLCbeta fused M5 receptor assessed as induction of membrane potential depolarization measured for 2.5 mins by FLIPR assay
T2 sequence (Q61143 whole entry): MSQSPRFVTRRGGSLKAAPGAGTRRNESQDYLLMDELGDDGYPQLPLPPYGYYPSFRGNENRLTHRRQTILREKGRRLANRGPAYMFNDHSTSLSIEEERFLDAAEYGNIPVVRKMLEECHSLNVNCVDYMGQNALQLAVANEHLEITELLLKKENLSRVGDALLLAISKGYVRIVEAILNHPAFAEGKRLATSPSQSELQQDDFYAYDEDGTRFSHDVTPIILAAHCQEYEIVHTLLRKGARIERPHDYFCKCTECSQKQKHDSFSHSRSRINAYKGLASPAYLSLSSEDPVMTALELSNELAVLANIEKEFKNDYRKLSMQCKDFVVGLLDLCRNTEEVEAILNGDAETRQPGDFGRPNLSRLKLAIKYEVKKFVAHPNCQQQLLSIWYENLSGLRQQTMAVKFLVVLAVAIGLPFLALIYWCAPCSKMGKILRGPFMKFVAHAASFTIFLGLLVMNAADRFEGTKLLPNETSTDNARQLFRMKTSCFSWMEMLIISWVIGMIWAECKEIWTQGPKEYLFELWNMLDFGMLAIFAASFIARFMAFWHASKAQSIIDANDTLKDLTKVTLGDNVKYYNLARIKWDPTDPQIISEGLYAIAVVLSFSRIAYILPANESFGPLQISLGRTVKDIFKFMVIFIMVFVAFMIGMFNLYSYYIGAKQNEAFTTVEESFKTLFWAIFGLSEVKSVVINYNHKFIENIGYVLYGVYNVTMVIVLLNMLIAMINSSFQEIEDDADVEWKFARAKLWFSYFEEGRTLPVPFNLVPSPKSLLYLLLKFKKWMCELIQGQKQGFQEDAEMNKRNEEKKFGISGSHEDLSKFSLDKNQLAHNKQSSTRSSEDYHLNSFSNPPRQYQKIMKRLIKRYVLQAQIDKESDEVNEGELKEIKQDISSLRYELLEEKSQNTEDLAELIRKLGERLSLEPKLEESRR
How it was run: (§3)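 Mouse TRPC6/M5 stable HEK293 cells loaded with FLIPR membrane potential dye in extracellular solution containing 2 mM CaCl2, pH 7.4. Varying compound concentrations are applied, with 1 μM carbachol as reference, and read on a microplate reader at 32 °C. The increase in fluorescence (ΔF/F0) indicates depolarization. The concentration–response curve gives EC50, n = 6.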

[3] = molecular target: T3, Short transient receptor potential channel 6 (Mus musculus) (UniProt Q61143); experiment: as §2; how it was run: as §3
T3 sequence (whole entry): T2 sequence (Q61143 whole entry)

[4] = molecular target: T1, Short transient receptor potential channel 3 (Homo sapiens); experiment: Agonist activity at human TRPC3 expressed in HEK293 cells assessed as induction of membrane depolarization measured for 2.5 mins in presence of 2 mM Ca2+ by FLIPR membrane potential dye-based fluorescence assay; how it was run: as §1

Structure (SMILES): CCOC(=O)N1CCC(c2cc(O)n3nc(C)c(-c4ccc(F)cc4)c3n2)CC1
- Activity [1]: Dose-dependent effect
- EC50 [2]: 1400 nM
- Activity [3]: Dose-dependent effect
- Activity [4]: inactive
